Converted amounts (≈) assume the structure as drawn. The source made the active and inactive calls. No cut-off for these calls is given here.
Key:
[1] = system: Brain; experiment: Antiperoxidative activity in Sprague-Dawley rat brain assessed as inhibition of malonaldehyde level; assay type: functional, tissue-based
In short: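 Cerebral cortex from male SD rats (6 weeks) homogenized in ice-cold 50 mM PBS pH 7.4, spun 1300g. Supernatant incubated 37 °C, 30 min with vehicle or compound. Stopped with 20% TCA; thiobarbituric acid reaction at 100 °C, 15 min; MDA read at 532 nm, less pre-assay MDA. Duplicate assay, n = 2.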

[2] = AUC in Sprague-Dawley rat at 10 mg/kg, po; assay type: ADME, organism-based; set-up: dose 10 mg/kg, route oral; conditions: plasma
In short: (§1)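 Male SD rats, 6-7 weeks, fasted overnight, n = 3; single oral 10 mg/kg dose suspended in 5% arabic gum. Jugular-vein heparinized blood at 0.5, 1, 3, 5, 8, 24 h; plasma free-form compound by HPLC. AUC taken over 24 h.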

[3] = Inhibition of lipid peroxidation in genetically hypercholesterolemic KHC rabbit serum assessed as malonaldehyde level after 4 hrs; assay type: functional, cell-free; conditions: Oryctolagus cuniculus
In short: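 Heparinized ear-artery plasma from KHC rabbits (2.4-2.7 kg) incubated with CuSO₄ 2 mM at 37 °C for 4 h with vehicle or compound. Lipid peroxide measured as MDA by kit. IC50 from duplicate tubes; n = 2.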

[4] = system: Plasma; experiment: Inhibition of LDL oxidation in genetically hypercholesterolemic KHC rabbit plasma assessed as malonaldehyde level after 1 hr; assay type: functional, cell-free; conditions: Oryctolagus cuniculus
In short: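 LDL fraction isolated from plasma of male KHC rabbits and oxidized with CuSO₄ 5 µM at 37 °C for 1 h with vehicle or compound. Oxidation read as MDA. IC50 from duplicate tubes per concentration; n = 4.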

[5] = molecular target: T1, Acyl-CoA:cholesterol acyltransferase (Oryctolagus cuniculus, UniProt Q95214); experiment: Inhibition of ACAT in hyperlipidemic white rabbit liver microsomes assessed as esterified cholesterol accumulation; set-up: species or system Microsome
T1 sequence (Q95214 whole entry): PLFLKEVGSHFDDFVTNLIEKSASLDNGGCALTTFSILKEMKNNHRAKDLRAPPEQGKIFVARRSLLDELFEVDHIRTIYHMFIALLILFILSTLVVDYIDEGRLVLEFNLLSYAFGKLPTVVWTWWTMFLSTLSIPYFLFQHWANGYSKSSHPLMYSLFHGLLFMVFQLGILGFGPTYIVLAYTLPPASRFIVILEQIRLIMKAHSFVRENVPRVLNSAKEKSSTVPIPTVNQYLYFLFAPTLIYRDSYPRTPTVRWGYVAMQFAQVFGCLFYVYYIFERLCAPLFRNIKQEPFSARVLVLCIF
In short: (§2)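 Microsomes (12000g then 105000g spins at 4 °C, sucrose/phosphate/EDTA/dithioerythritol buffer pH 7.4) from hypercholesterolemic rabbit tissues, in 154 mM phosphate pH 7.4 with BSA. Compound preincubated 5 min at 37 °C, then 30 nmol [1-14C]oleoyl-CoA added. Reaction at 37 °C: adrenal 10 min, intestine 7.5 min, liver 20 min, macrophage 30 min. Labelled cholesteryl ester extracted and resolved by TLC. IC50 from duplicate tubes.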

[6] = system: Rattus norvegicus; experiment: Hypolipidemic effect in high-cholesterol diet fed Wistar rat assessed as LDL/VLDL cholesterol level at 3 mg/kg/day, po for 3 days; assay type: functional
In short: (§3)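 Male Wistar rats, 8-9 weeks, on a diet of 1% cholesterol, 0.5% cholic acid and 10% coconut oil for 3 days; dosed orally once daily in 5% arabic gum, or vehicle (n = 5/group). Fasted 5 h after the last dose; abdominal-aorta blood under pentobarbital. Serum total and HDL cholesterol measured enzymatically.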

[7] = system: Syrian golden hamster; experiment: Hypolipidemic effect in regular diet fed Syrian hamster assessed as LDL/VLDL cholesterol level at 3 mg/kg/day, po for 3 weeks; assay type: functional, Mesocricetus auratus
In short: (§4)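 Male Syrian hamsters, 9 weeks, regular diet for 3 weeks with once-daily oral dosing in 5% arabic gum, or vehicle (n = 5/group). Abdominal-aorta blood 24 h after the last dose, under pentobarbital. Serum total and HDL cholesterol by enzymatic kit.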

[8] = Cmax in Japanese white rabbit at 10 mg/kg, po; assay type: ADME, organism-based, Oryctolagus cuniculus; set-up: dose 10 mg/kg, route oral; conditions: in vivo
In short: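 Oral 10 mg/kg in 5% arabic gum to male Japanese white rabbits (2.7-3.0 kg, n = 4). Ear-vein heparinized blood at 0.25, 0.5, 1, 2, 3, 5, 8, 24 h. Free-form concentration in plasma by HPLC.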

[9] = system: Rattus norvegicus; experiment: Hypolipidemic effect in high-cholesterol diet fed Wistar rat assessed as HDL cholesterol level at 3 mg/kg/day, po for 3 days; assay type: functional; in short: as §3
[10] = molecular target: T1, Acyl-CoA:cholesterol acyltransferase; experiment: Inhibition of ACAT in hyperlipidemic white rabbit adrenal microsomes assessed as esterified cholesterol accumulation; set-up: species or system Adrenal gland; in short: as §2
[11] = molecular target: T2, Sterol O-acyltransferase 1 (Homo sapiens, UniProt P35610); experiment: Inhibition of ACAT-mediated esterified cholesterol accumulation in human THP1 cells exposed to acetyl-LDL during differentiation assessed as effect on foam cell formation; assay type: cell-based, THP-1
T2 sequence (P35610 whole entry): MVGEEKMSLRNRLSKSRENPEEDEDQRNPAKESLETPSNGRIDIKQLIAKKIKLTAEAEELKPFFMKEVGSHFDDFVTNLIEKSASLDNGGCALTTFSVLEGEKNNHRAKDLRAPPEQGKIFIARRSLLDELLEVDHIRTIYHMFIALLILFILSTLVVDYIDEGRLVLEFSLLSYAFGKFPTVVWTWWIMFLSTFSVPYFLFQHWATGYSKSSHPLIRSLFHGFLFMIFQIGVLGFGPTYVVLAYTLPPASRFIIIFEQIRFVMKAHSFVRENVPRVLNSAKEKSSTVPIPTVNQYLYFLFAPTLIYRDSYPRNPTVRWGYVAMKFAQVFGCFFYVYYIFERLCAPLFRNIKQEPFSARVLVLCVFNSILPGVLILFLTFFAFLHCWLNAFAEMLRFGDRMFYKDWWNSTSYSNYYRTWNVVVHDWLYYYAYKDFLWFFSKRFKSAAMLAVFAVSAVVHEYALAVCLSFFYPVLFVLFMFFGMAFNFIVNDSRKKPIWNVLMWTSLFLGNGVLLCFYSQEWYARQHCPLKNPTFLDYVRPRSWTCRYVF

[12] = system: Oryctolagus cuniculus; experiment: Hypolipidemic effect in high-cholesterol diet fed Japanese white rabbit assessed as HDL cholesterol level at 1 mg/kg/day, po for 7 days; assay type: functional
In short: (§5)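 Male Japanese white rabbits (2.5-3.0 kg) fed 1% cholesterol diet for 7 days with once-daily oral dosing in 5% arabic gum, or vehicle (n = 5/group). Fasted overnight after the final dose; ear-artery blood. Serum total and HDL cholesterol by enzymatic kit.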

[13] = system: Cavia porcellus; experiment: Adrenotoxicity in guinea pig at 100 mg/kg/day administered for 4 days; assay type: toxicity, organism-based; conditions: in vivo, 96 h
[14] = molecular target: T2, Sterol O-acyltransferase 1; experiment: Inhibition of ACAT-mediated esterified cholesterol accumulation in human THP1 cells exposed to acetyl-LDL after differentiation assessed as effect on foam cell formation; assay type: cell-based, THP-1
In short: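 THP-1 cells first differentiated 3 days in RPMI-1640/10% FBS with PMA 200 nM and 2-mercaptoethanol 50 µM. Then washed and cultured 2 days with 50 µM 2-mercaptoethanol, acetyl-LDL 400 µg/mL from KHC rabbit plasma, and compound. Lipids extracted with hexane/isopropanol; esterified cholesterol = total minus free cholesterol, enzymatic; protein by Lowry. Duplicate assay, n = 4.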

[15] = molecular target: T1, Acyl-CoA:cholesterol acyltransferase; experiment: Inhibition of ACAT in hyperlipidemic white rabbit intestine microsomes assessed as esterified cholesterol accumulation; set-up: species or system Microsome; in short: as §2
[16] = molecular target: T1, Acyl-CoA:cholesterol acyltransferase; experiment: Inhibition of ACAT in microsomes from hyperlipidemic white rabbit macrophages assessed as esterified cholesterol accumulation; in short: as §2
[17] = molecular target: T1, Acyl-CoA:cholesterol acyltransferase; experiment: Inhibition of normocholesterolemic rabbit liver ACAT
In short: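 Liver from normocholesterolemic male Japanese White rabbits homogenized in sucrose/phosphate/EDTA/dithioerythritol buffer pH 7.4. Microsomes collected by 12000g then 105000g spins. Then 30 nmol [1-¹⁴C]oleoyl-CoA added, 20 min at 37 °C. Cholesteryl ester extracted and separated by TLC.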

[18] = system: Canis familiaris; experiment: Hypolipidemic effect in Western diet fed Beagle dog assessed as HDL:HDL cholesterol level at 3 mg/kg/day, po for 7 days; assay type: functional, Canis lupus familiaris
In short: (§6)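 Male beagles (8.8-12.0 kg) fed a Western diet (meat, eggs, butter) for 7 days with once-daily oral dosing in 5% arabic gum, or vehicle (n = 3/group). […] blood 24 h after the last dose. Serum total and HDL cholesterol measured enzymatically.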

[19] = Cmax in Sprague-Dawley rat at 10 mg/kg, po; assay type: ADME, organism-based; set-up: dose 10 mg/kg, route oral; conditions: in vivo; in short: as §1
[20] = system: Canis familiaris; experiment: Hypolipidemic effect in Western diet fed Beagle dog assessed as LDL/VLDL cholesterol level at 3 mg/kg/day, po for 7 days; assay type: functional, Canis lupus familiaris; in short: as §6
[21] = system: Syrian golden hamster; experiment: Hypolipidemic effect in regular diet fed Syrian hamster assessed as HDL:HDL cholesterol level at 3 mg/kg/day, po for 3 weeks; assay type: functional, Mesocricetus auratus; in short: as §4
[22] = Cmax in Beagle dog at 10 mg/kg, po; assay type: ADME, organism-based, Canis lupus familiaris; set-up: dose 10 mg/kg, route oral; conditions: in vivo
In short: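 Male beagles (9.0-11.6 kg, n = 4) dosed orally at 10 mg/kg as a 5% arabic gum suspension. Heparinized jugular-vein blood at 0.25, 0.5, 1, 2, 3, 5, 8, 12 h. Plasma free-form drug measured by HPLC.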

[23] = system: Oryctolagus cuniculus; experiment: Hypolipidemic effect in high-cholesterol diet fed Japanese white rabbit assessed as LDL/VLDL cholesterol level at 1 mg/kg/day, po for 7 days; assay type: functional; in short: as §5
[24] = Solubility in water at pH 7.0; assay type: physicochemical
In short: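 6 mg of compound shaken 30 min at room temperature in 3 mL 1/15 M potassium phosphate buffer pH 7.0, centrifuged and filtered (0.45 µm). Filtrate concentration by HPLC.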

[25] = Distribution coefficient, log D at pH 7.0; assay type: physicochemical; conditions: octanol/water
In short: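 5 mg of compound in 5 mL octanol shaken 30 min at room temperature with 5 mL 1/15 M potassium phosphate buffer pH 7.0, then centrifuged. Both phases quantified by HPLC. log D taken as log of the octanol/buffer concentration ratio.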

[26] = molecular target: Phosphatidylcholine-sterol acyltransferase (Rattus norvegicus) (UniProt P18424); experiment: Inhibition of rat LCAT up to 10 uM
Sequence of Phosphatidylcholine-sterol acyltransferase (Rattus norvegicus) (P18424 whole entry, looked up): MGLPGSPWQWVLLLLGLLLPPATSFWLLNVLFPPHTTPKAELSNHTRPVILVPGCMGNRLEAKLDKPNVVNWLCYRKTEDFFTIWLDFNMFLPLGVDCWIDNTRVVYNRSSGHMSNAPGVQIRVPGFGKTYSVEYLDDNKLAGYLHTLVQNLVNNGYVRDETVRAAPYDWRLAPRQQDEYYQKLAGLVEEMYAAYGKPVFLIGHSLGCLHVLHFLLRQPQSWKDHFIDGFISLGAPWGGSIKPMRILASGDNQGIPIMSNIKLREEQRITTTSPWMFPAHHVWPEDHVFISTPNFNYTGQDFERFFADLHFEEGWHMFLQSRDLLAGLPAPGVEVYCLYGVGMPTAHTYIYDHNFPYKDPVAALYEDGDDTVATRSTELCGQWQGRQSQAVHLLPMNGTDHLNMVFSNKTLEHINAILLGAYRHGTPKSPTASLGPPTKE

SMILES	IC50 [1]	AUC [2]	IC50 [11]	IC50 [17]	solubility [24]	logD [25]	also measured
CC(C)(Sc1cc(C(C)(C)C)c(O)c(C(C)(C)C)c1)Sc1cc(C(C)(C)C)c(O)c(C(C)(C)C)c1 [PROBUCOL]							IC50 [3]: 21.6 µM; IC50 [4]: 132 µM
CCCCCCCCN1CCc2c(C)c(CC(=O)O)c(C)c(NC(=O)C(C)(C)C)c21 [PACTIMIBE]	1.3 µM	1500 ng·h/mL	1.8 µM	1.2 µM			IC50 [5]: 0.69 µM; Activity [6]: 9.7 mg/dL; Activity [7]: 70.3 mg/dL; Cmax [8]: 7.2 µM; IC50 [3]: 4.4 µM; Activity [9]: 29.4 mg/dL; IC50 [10]: 15.9 µM; Activity [12]: 15.4 mg/dL; Activity [13]: Non-toxic; IC50 [14]: 0.3 µM; IC50 [15]: 0.72 µM; IC50 [16]: 1.9 µM; Activity [18]: 141.3 mg/dL; Cmax [19]: 2.2 µM; IC50 [4]: 0.98 µM; Activity [20]: 31.6 mg/dL; Activity [21]: 58.3 mg/dL; Cmax [22]: 26.8 µM; Activity [23]: 119.5 mg/dL
CCCCCCCCN1CCc2c(C)cc(C)c(NC(=O)C(C)(C)C)c21.Cl					0.08 µg/mL	6.2	
CC(C)c1cc(C(C)C)c(CC(=O)NS(=O)(=O)Oc2c(C(C)C)cccc2C(C)C)c(C(C)C)c1 [AVASIMIBE]			1.5 µM	7.6 µM			
CCCCCCCCN1CCc2c(C)c(CC(=O)O)c(C)c(NC(=O)C(C)(C)C)c21.CCCCCCCCN1CCc2c(C)c(CC(=O)O)c(C)c(NC(=O)C(C)(C)C)c21.O=S(=O)(O)O [PACTIMIBE SULFATE]					1450 µg/mL	2.9	
CCCCCCCCN1CCc2c(C)c(Cc3nnn[nH]3)c(C)c(NC(=O)C(C)(C)C)c21	1.7 µM	6600 ng·h/mL	> 10 µM	> 10 µM	66 µg/mL (≈ 150 µM)	3.7	
Cc1cc(C)c(NC(=O)C(C)(C)C)c2c1CCN2CCCCCCCCCC(=O)O.Cl					732 µg/mL	2.8	
CCCCCCCCN1CCc2c(C)c(CN)c(C)c(NC(=O)C(C)(C)C)c21.Cl.Cl					857 µg/mL	2.3	
CCCCCCCCN1CCc2c(C)c(CC(=O)O)c(C)c(NC(=O)C(C)(C)C)c21							Activity [26]: inactive
CCCCCCCCN1CCc2c(C)c(CN)c(C)c(NC(=O)C(C)(C)C)c21	4.2 µM						
Cc1cc(C)c(NC(=O)C(C)(C)C)c2c1CCN2CCCCCCCCCC(=O)O	48.3 µM	100 ng·h/mL	> 10 µM	5.5 µM			

Further lines, with some results ahead:

IC50 [1]	AUC [2]	IC50 [11]	IC50 [17]	solubility [24]	logD [25]	SMILES	also measured
3.1 µM	200 ng·h/mL					CCCCCCCCN1CCc2c(C)cc(C)c(NC(=O)C(C)(C)C)c21	
				355 µg/mL	3.5	CCCCCCCCN1CC(CCC(=O)O)c2c(C)cc(C)c(NC(=O)C(C)(C)C)c21.Cl (stereo unspecified)	
				401 µg/mL	3	CCCCCCCCN1CCc2c(C)cc(C)c(NC(=O)C(C)(C)CCC(=O)O)c21.Cl	
6.6 µM	5000 ng·h/mL	> 10 µM	> 10 µM			CCCCCCCCN1CCc2c(C)cc(C)c(NC(=O)C(C)(C)CCC(=O)O)c21	
4.2 µM	1700 ng·h/mL	3.6 µM	5 µM			CCCCCCCCN1CC(CCC(=O)O)c2c(C)cc(C)c(NC(=O)C(C)(C)C)c21 (stereo unspecified)	

Source: ChEMBL document CHEMBL1155847, “Novel indoline-based acyl-CoA:cholesterol acyltransferase inhibitor with antiperoxidative activity: improvement of physicochemical properties and biological activities by introduction of carboxylic acid” (J Med Chem, 2008)
